A short description of data set [1]: Apparent permeability from basolateral to apical side in human Caco2 cells at 1 uM after 21 to 28 days. The conditions noted are these: caco-2. Type of data set: ADME, cell-based. Summed up: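 Caco-2 cells grown 21-28 days on permeable filters. A 2 mM DMSO stock was diluted into Hanks-HEPES pH 7.4. Dosing solution went into the apical (A-B) or basolateral (B-A) chamber, and the opposite chamber was sampled over 240 min with buffer replacement. Efflux ratio = Papp,B-A/Papp,A-B. Mean ± SD, n = 3.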

In another data set the test system is Mus musculus. Nature of the data set: Reversal of haloperidol-induced hypolocomotion in po dosed NMRI mouse administered 30 mins before haloperidol challenge measured for 20 mins. Format: functional. The procedure, abridged: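 Male NMRI mice (n = 8/group) were given compound po in 25% cremophor/saline, then haloperidol 0.63 mg/kg sc 30 min later. After 15 min they went into photocell activity boxes, and locomotion was recorded for 20 min. ED50 by sigmoidal fit with top 100 and bottom 0.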

Data set [2] is described as follows: Tmax in Sprague-Dawley rat at 1 mg/kg, po. Format: ADME, organism-based. More on the design: dose 1 mg/kg, route oral. Particulars: in vivo. The procedure, abridged: (§1)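 Awake Sprague-Dawley rats carrying a carotid catheter were dosed with 0.5 mg/kg iv or 1 mg/kg po in aqueous 25% cremophore, n = 3 per route. Ten 100 μL blood samples were collected automatically over 20 h. Plasma was assayed by HTLC-MS/MS. Parameters came from a two-compartment model with first-order absorption (po) and elimination.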

Another data set has as its system Rattus norvegicus. Nature of the data set: Cmax in Sprague-Dawley rat at 1 mg/kg, po. Type of data set: ADME, organism-based. Further details: dose 1 mg/kg, route oral. The conditions noted are these: in vivo. The procedure, abridged: as §1
The target of a further data set is T1, Adenosine receptor A1 (Homo sapiens, UniProt P30542).
T1 sequence (P30542 whole entry): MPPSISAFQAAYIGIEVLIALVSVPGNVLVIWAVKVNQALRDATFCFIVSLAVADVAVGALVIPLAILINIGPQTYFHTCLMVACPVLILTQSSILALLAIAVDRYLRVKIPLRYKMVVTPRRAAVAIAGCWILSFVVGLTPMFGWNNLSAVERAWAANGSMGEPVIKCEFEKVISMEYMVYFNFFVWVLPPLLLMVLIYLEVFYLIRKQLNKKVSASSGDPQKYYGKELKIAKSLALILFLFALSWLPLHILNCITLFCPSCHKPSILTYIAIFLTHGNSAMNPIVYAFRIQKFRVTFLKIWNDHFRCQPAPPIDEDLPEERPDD
Nature of the data set: Displacement of [3H]-DPCPX from human adenosine A1 receptor expressed in CHO cells after 30 mins by scintillation counting. Type of data set: cell-based. The procedure, abridged:
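CHO-hA1 membranes at 10.8 μg protein/well, pretreated with adenosine deaminase (2 U/mL, 30 min, 37 C), were incubated with 1 nM [3H]-DPCPX in 50 mM Tris/HCl pH 7.4 for 30 min at 25 C across 10 compound concentrations. Filtration on PEI-soaked GF/B, scintillation counting. Nonspecific binding by CGS15943. Ki by Cheng-Prusoff. Means of ≥2 determinations.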

For another data set, the target named is Cytochrome P450 2D6 (Homo sapiens, UniProt P10635). The experiment in a line: Inhibition of recombinant CYP2D6 after 45 mins. Format: ADME. Summed up: (§2)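 Recombinant CYP supersomes incubated in phosphate buffer with eight compound concentrations (40-0.02 μM) and fluorogenic substrates. CYP1A2: 7-ethoxy-3-cyanocoumarin 10 μM, 28 min. CYP2C19: same substrate 50 μM, 45 min. CYP2D6: AMMC 3 μM, 45 min. CYP3A4: resorufin benzyl ether 100 μM, 30 min. Fluorescent metabolite read; IC50 relative to uninhibited controls.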
Chain of Cytochrome P450 2D6 (P10635 whole entry): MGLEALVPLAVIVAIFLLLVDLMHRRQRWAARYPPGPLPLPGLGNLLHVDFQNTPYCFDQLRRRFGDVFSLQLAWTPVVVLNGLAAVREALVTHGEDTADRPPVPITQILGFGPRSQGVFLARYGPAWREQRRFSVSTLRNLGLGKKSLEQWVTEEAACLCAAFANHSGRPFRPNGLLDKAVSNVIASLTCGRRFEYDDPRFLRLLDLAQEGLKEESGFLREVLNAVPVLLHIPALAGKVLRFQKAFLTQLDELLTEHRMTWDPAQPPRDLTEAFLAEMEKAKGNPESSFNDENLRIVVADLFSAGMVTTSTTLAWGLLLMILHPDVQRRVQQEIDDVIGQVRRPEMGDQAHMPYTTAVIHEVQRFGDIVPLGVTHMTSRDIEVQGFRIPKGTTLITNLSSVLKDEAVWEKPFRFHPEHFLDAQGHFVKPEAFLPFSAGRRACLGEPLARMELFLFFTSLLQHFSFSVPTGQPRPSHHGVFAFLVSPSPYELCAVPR

The target of a further data set is Adenosine receptor A2a (Homo sapiens, UniProt P29274). Nature of the data set: Displacement of [3H]-ZM241385 from human adenosine A2A receptor expressed in high five cells after 30 mins by scintillation counting.
Chain of Adenosine receptor A2a (P29274 whole entry): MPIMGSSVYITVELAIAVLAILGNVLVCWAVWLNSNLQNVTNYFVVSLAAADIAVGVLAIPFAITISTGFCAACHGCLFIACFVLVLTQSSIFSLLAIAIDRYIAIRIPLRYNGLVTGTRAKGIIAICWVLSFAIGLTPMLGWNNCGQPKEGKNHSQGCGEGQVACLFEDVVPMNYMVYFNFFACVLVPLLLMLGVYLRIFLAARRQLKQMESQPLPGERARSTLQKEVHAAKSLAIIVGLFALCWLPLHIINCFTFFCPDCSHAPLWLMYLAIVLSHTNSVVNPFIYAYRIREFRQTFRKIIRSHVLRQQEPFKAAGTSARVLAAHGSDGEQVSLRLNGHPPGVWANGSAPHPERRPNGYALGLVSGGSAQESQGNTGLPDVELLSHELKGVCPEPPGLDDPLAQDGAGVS
The target of the next data set is T2, Cytochrome P450 1A2 (Homo sapiens, UniProt P05177).
T2 sequence (P05177 whole entry): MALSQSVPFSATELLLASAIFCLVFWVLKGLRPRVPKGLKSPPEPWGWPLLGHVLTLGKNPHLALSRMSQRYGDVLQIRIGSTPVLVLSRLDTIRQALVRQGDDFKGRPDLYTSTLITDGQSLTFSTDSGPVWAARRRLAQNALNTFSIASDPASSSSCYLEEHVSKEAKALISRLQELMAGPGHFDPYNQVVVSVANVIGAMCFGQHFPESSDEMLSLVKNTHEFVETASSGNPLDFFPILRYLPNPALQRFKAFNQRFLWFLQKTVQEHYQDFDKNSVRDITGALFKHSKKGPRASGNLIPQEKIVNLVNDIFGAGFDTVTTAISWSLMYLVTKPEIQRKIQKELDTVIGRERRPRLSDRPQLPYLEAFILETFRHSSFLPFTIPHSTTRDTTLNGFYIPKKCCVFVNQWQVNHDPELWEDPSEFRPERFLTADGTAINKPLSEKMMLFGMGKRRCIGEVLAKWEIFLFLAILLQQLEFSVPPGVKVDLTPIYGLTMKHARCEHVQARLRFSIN
The experiment in a line: Inhibition of recombinant CYP1A2 after 28 mins. Format: ADME. The procedure, abridged: as §2

The target of another data set is Cytochrome P450 2C9 (Homo sapiens, UniProt P11712). Nature of the data set: Inhibition of recombinant CYP2C9 after 45 mins. Type of data set: ADME.
Chain of Cytochrome P450 2C9 (P11712 whole entry): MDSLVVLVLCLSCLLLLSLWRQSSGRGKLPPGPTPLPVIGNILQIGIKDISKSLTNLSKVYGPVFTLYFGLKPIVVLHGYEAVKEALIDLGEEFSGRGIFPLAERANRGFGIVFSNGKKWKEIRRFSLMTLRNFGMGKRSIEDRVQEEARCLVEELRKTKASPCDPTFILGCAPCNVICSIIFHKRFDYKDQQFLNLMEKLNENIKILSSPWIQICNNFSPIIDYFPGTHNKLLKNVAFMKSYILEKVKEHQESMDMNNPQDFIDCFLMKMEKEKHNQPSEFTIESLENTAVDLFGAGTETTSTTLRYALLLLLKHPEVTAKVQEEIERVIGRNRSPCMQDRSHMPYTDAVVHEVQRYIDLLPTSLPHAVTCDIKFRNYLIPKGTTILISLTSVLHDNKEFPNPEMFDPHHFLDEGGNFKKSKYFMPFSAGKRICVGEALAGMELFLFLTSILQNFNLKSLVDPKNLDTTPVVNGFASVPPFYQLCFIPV
The target in data set [3] is T3, Adenosine receptor A3 (Homo sapiens) (UniProt P0DMS8).
T3 sequence (whole entry): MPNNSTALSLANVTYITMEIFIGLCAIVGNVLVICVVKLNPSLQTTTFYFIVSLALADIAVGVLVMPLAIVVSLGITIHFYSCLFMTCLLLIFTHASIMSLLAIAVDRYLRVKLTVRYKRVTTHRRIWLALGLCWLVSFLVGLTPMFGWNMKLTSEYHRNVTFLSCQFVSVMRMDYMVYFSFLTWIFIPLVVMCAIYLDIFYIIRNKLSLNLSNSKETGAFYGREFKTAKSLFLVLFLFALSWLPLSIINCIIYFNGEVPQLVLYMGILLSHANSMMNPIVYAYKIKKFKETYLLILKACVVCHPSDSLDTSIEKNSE
The experiment in a line: Displacement of [3H]-AB-MECA from human recombinant adenosine A3 receptor expressed in CHO-K1 cells at 10 uM after 60 mins. Format: cell-based.

Data set [4] is described as follows: Oral bioavailability in Sprague-Dawley rat at 1 mg/kg. Format: ADME, organism-based. The conditions noted are these: in vivo. Summed up:
as §1

For a further data set, the target named is Cytochrome P450 2C19 (Homo sapiens, UniProt P33261). Nature of the data set: Inhibition of recombinant CYP2C19 after 45 mins. Format: ADME. Summed up: as §2
Chain of Cytochrome P450 2C19 (P33261 whole entry): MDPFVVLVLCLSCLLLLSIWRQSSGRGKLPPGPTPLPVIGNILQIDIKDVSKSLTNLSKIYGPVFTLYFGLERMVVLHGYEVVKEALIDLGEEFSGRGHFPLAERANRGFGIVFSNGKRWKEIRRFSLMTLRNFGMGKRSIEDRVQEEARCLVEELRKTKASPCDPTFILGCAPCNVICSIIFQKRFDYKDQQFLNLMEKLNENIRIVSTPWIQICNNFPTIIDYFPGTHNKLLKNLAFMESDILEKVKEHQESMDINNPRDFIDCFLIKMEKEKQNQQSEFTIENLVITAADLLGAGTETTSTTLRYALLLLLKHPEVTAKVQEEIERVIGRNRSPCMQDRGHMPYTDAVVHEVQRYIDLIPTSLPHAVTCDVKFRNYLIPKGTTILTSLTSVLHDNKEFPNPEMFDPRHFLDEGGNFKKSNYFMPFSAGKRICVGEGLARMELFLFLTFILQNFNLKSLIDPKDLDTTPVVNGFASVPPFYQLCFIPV
A short description of data set [5]: Primary phase half life in Sprague-Dawley rat at 0.5 mg/kg, iv and 1 mg/kg, po. Format: ADME, organism-based. The conditions noted are these: in vivo. The procedure, abridged: as §1
Data set [6] is described as follows: Terminal half life in Sprague-Dawley rat at 0.5 mg/kg, iv and 1 mg/kg, po. Type of data set: ADME, organism-based. The conditions noted are these: in vivo. Summed up: as §1
The next data set deals with Hepatocyte. The experiment in a line: Intrinsic clearance in rat hepatocytes at 0.2 uM after 60 mins. Type of data set: ADME, cell-based, Liver. Particulars: 1 h. The procedure, abridged:
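Pooled cryopreserved hepatocytes: human (three donors), male Sprague-Dawley rat (two donors), male beagle dog (two donors). Cells at 10^6/mL in DMEM with 5 mM HEPES, 37 C, 15 min preincubation; compound at 0.2 μM. Samples at 0-60 min, depletion by LC-MS/MS. t1/2 scaled to CLint with 120 (human, rat) or 240 (dog) million cells/g liver. n = 1.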

Another data set deals with T4, Adenosine receptor A3 (Homo sapiens, UniProt P0DMS8).
T4 sequence (P0DMS8 whole entry): T3 sequence (whole entry)
The experiment in a line: Displacement of [3H]-AB-MECA from human recombinant adenosine A3 receptor expressed in CHO-K1 cells after 60 mins. Format: cell-based.

The nature of data set [7]: Plasma clearance in Sprague-Dawley rat at 0.5 mg/kg, iv and 1 mg/kg, po. Type of data set: ADME, organism-based. The procedure, abridged: as §1

For `CC(C)(C)CC(=O)Nc1c(F)cc(C(=O)Nc2nccs2)cc1F`, the Papp B→A at 1 µM in data set [1] is 67 ×10⁻⁶ cm/s. In the data set on Mus musculus, the Activity result is “Dose-dependent effect”. In the data set with Mus musculus, the ED50 was 0.5 mg/kg. Besides, in data set [2], the Tmax came to 0.5 h. Besides, the peak level with Rattus norvegicus (Cmax) was 878 ng/mL. Moreover, the Ki at Adenosine receptor A1 was 0.41 µM; on Adenosine receptor A2a, 0.0059 µM; on Adenosine receptor A3 it was greater than 10 µM. The IC50 at Cytochrome P450 2D6, on Cytochrome P450 1A2, on Cytochrome P450 2C9 and at Cytochrome P450 2C19 was greater than 40 µM in each case. For the same compound, the inhibition in data set [3] worked out at 36%. In [4], the bioavailability was 88%. In addition, the half-life in [5] was 1.2 h; in data set [6] it was 7.8 h. Moreover, the CL in the data set with Hepatocyte came out at 12 mL/min. The compound further gave a clearance in data set [7] of 5 mL/min/kg.

The values are drawn from ChEMBL document CHEMBL1671809, “Discovery of phosphoric acid mono-{2-[(E/Z)-4-(3,3-dimethyl-butyrylamino)-3,5-difluoro-benzoylimino]-thiazol-3-ylmethyl} ester (Lu AA47070): a phosphonooxymethylene prodrug of a potent and selective hA(2A) receptor antagonist” (J Med Chem, 2011).
